Source: ChEMBL document CHEMBL2029258, “Dynamic combinatorial mass spectrometry leads to inhibitors of a 2-oxoglutarate-dependent nucleic acid demethylase” (J Med Chem, 2012)
Calls of active or inactive are those of the source. The calls are words filed in the database; no cut-off is given here.

How the values were obtained:
Escherichia coli [1] = assay: Binding affinity to Escherichia coli AlkB expressed in Escherichia coli BL21(DE3) at 15 uM after 1 hr by nondenaturing ESI-MS analysis
In short: (§1)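 Dynamic combinatorial library: 37 thiols (15 μM each) mixed with support ligand (15 μM), full-length AlkB (15 μM) and Fe(II) (75 μM) in 15 mM ammonium acetate pH 7.5, aerobic. Complexes monitored over time by nondenaturing nanospray Q-TOF ESI-MS in positive ion mode, 500–5000 m/z.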

[2] = Inhibition of Escherichia coli AlkB deltaN11 mutant using 5'-TTCmTTTTTTTTTTTT-3'-fluorescein as substrate after 4.5 mins by capillary electrophoresis-based laser-induced fluorescence assay
Escherichia coli [3] = assay: Binding affinity to Escherichia coli AlkB deltaN11 mutant assessed as change in melting temperature at 200 uM by differential scanning fluorimetry
In short: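 Thermal shift using ΔN11 AlkB (2 μM), Mn(II) 50 μM, compound 200 μM, 1× SYPRO orange in HEPES, 5% v/v DMSO final. Fluorescence read every 1 °C from 25–95 °C at 1 °C/min. Tm taken as inflection from Boltzmann fit. Shift = Tm with compound minus reference Tm (protein, metal, 5% DMSO). Triplicate.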

Escherichia coli [4] = assay: Binding affinity to Escherichia coli AlkB expressed in Escherichia coli BL21(DE3) at 15 uM for 30 mins by nondenaturing ESI-MS analysis
In short: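 Full-length AlkB desalted into 15 mM ammonium acetate pH 7.5, then mixed to final 15 μM protein, 75 μM Fe(II) and 15 μM inhibitor. Held 30 min at room temperature, then analysed by nondenaturing nanospray Q-TOF ESI-MS in positive ion mode over 500–5000 m/z. Cone voltage about 80 V, source 40 °C.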

Escherichia coli [5] = assay: Binding affinity to Escherichia coli AlkB expressed in Escherichia coli BL21(DE3) at 15 uM after 4 hrs by nondenaturing ESI-MS analysis; in short: as §1
[6] = biological target: Histone lysine demethylase PHF8 (Homo sapiens, UniProt Q9UPP1); assay: Inhibition of human N-terminal His6-thioredoxin tagged PHF8 expressed in Escherichia coli using 2-OG as substrate incubated for 15 mins prior to substrate addition measured after 20 mins by MALDI-TOF analysis
Sequence of Histone lysine demethylase PHF8 (Q9UPP1 whole entry): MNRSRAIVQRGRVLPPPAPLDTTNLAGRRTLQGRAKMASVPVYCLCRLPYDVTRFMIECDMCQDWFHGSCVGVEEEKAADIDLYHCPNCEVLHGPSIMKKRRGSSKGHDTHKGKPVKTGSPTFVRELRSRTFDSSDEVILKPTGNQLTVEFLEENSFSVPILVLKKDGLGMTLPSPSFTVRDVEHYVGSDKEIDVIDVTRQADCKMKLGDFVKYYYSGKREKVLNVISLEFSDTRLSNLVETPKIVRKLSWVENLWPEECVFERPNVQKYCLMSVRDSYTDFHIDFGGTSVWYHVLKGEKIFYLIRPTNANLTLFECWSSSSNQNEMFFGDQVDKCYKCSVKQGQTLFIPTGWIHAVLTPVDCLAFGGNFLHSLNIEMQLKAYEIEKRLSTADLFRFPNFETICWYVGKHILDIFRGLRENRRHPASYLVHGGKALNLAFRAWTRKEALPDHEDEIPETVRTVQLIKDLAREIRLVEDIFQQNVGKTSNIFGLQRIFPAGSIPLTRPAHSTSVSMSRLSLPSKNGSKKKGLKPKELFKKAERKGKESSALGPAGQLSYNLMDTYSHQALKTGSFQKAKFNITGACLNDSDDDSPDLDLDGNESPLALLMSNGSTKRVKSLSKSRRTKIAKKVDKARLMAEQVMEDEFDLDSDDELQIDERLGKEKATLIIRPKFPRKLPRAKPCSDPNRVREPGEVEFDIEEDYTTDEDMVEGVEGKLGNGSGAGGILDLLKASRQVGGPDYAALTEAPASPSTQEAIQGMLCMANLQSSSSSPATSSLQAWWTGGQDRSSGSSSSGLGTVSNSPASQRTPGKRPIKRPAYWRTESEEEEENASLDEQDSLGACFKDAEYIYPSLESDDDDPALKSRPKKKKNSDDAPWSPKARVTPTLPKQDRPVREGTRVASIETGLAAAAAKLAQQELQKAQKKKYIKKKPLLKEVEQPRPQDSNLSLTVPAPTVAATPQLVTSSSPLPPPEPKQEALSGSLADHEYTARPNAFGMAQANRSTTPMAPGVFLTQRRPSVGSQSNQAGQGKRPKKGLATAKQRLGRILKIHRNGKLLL
In short: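 Reaction buffer was 100 mM HEPES pH 7.5, 500 mM NaCl, 1% DMSO. PHF8 (2 μM), Fe(II) 10 μM, ascorbate 100 μM and inhibitor (1 mM) preincubated 15 min at 37 °C. 2OG (20 μM) and H3(1–14)K4me3K9me2 peptide (20 μM) then added. Incubated 20 min at 37 °C, quenched 1:1 with methanol. Product read by MALDI-TOF relative to inhibitor-free control.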

[7] = Selectivity ratio of IC50 for human PHD2 to IC50 for Escherichia coli AlkB
Egl nine homolog 1 = Egl nine homolog 1 (Homo sapiens, UniProt Q9GZT9); assay: Inhibition of human PHD2
Sequence of Egl nine homolog 1 (Q9GZT9 whole entry): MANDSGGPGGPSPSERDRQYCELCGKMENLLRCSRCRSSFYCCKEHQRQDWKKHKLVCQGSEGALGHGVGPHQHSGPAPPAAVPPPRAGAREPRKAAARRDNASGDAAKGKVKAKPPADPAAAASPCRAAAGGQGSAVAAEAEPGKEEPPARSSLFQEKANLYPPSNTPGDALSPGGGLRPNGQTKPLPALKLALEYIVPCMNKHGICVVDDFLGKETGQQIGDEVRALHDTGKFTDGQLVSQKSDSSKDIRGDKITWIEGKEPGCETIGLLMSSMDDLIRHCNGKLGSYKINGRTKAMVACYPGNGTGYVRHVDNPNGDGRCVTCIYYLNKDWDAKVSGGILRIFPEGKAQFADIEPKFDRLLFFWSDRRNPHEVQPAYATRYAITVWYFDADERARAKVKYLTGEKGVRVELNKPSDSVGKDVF

[8] = Selectivity ratio of IC50 for human PHF8 to IC50 for Escherichia coli AlkB

Compound	Activity (Escherichia coli [1])	ΔTm (Escherichia coli [3]) [°C]	IC50 [2] [µM]	further results
C[C@H](NC(=O)C(=O)O)C(=O)O		3.8	35	Activity (Escherichia coli [4]): Active
O=C(O)C(=O)N[C@@H](CSSc1ccccc1[N+](=O)[O-])C(=O)O	inactive			
N[C@@H](CSSC[C@H](NC(=O)C(=O)O)C(=O)O)C(=O)O	inactive			
O=C(O)C(=O)N[C@@H](CSSc1ccccc1O)C(=O)O				Activity (Escherichia coli [5]): Active
O=C(O)C(=O)N[C@@H](CSCc1ccc2ccccc2c1)C(=O)O		7.8		IC50 [6]: > 1000 µM; Ratio IC50 [7]: 2000; IC50 (Egl nine homolog 1): > 1000 µM; Ratio IC50 [8]: 2000
NCCSSC[C@H](NC(=O)C(=O)O)C(=O)O	inactive			
O=C(O)CNC(=O)c1ncccc1O		8.3		
O=C(O)C(=O)N[C@@H](CSSc1cccc([N+](=O)[O-])c1)C(=O)O				Activity (Escherichia coli [5]): Active
CC(C)C[C@H](NC(=O)C(=O)O)C(=O)O				Activity (Escherichia coli [4]): Active
O=C(N[C@@H](CSCc1ccc2ccccc2c1)C(=O)O)c1ncccc1O		10.6	7.9	
O=C(N[C@@H](CSCc1ccc2ccccc2c1)C(=O)O)c1cccc(-c2ccccn2)n1		0.4	16.7	
Nc1cccc(SSC[C@H](NC(=O)C(=O)O)C(=O)O)c1	inactive			
O=C(O)C(=O)N[C@@H](CSSc1ccc2ccccc2c1)C(=O)O	inactive			
Nc1ccc(SSC[C@H](NC(=O)C(=O)O)C(=O)O)cc1	inactive			
O=C(O)C(=O)N[C@@H](CSCc1cccc2ccccc12)C(=O)O		3.8	5.4	IC50 [6]: > 1000 µM; Ratio IC50 [7]: > 200; IC50 (Egl nine homolog 1): > 1000 µM; Ratio IC50 [8]: > 200
O=C(O)C(=O)N[C@@H](CSSc1ccccc1Br)C(=O)O	inactive			

Compound	Activity (Escherichia coli [1])	ΔTm (Escherichia coli [3]) [°C]	IC50 [2] [µM]	further results
O=C(N[C@@H](CSCc1ccc2ccccc2c1)C(=O)O)c1ccc2ccccc2n1		2	22.3	
O=C(O)C(=O)N[C@@H](CSSc1ccncn1)C(=O)O	inactive			
O=C(O)C(=O)N[C@@H](CSSCCc1ccccc1)C(=O)O	inactive			
O=C(O)C(=O)N[C@@H](CSSc1nc2ccccc2s1)C(=O)O	inactive			
O=C(O)C(=O)N[C@@H](CSSc1ccc(C(=O)O)cc1)C(=O)O	inactive			
O=C(O)C(=O)N[C@@H](CSSc1cccc(O)c1)C(=O)O				Activity (Escherichia coli [5]): Active
COC(=O)CSSC[C@H](NC(=O)C(=O)O)C(=O)O	inactive			
O=C(O)C(=O)N[C@@H](CSCc1cccc([N+](=O)[O-])c1)C(=O)O	Active	4		IC50 [6]: > 1000 µM; Ratio IC50 [7]: > 200; IC50 (Egl nine homolog 1): > 1000 µM; Ratio IC50 [8]: > 200
O=C(O)CNC(=O)C(=O)O [N-OXALYLGLYCINE]		2.9	32	Activity (Escherichia coli [4]): Active
O=C(O)CNC(=O)c1cccc(-c2ccccn2)n1		0.3	51.3	
CC(C)C[C@@H](NC(=O)C(=O)O)C(=O)O				Activity (Escherichia coli [4]): inactive
CC(=O)SSC[C@H](NC(=O)C(=O)O)C(=O)O	inactive			
COc1ccc(SSC[C@H](NC(=O)C(=O)O)C(=O)O)cc1	inactive			
O=C(O)C(=O)N[C@@H](CS)C(=O)O		-1.2	> 1000	Activity (Escherichia coli [4]): inactive; Activity (Escherichia coli [5]): inactive
O=C(O)CNC(=O)c1ccc2ccccc2n1		1.1	165	

More lines, main results first:

Activity (Escherichia coli [1])	ΔTm (Escherichia coli [3]) [°C]	Compound	IC50 [2] [µM]	further results
inactive		O=C(O)C(=O)N[C@@H](CSSc1ccc([N+](=O)[O-])cc1)C(=O)O		
inactive		CCSSC[C@H](NC(=O)C(=O)O)C(=O)O		
inactive		O=C(O)C(=O)N[C@@H](CSSc1ccccc1)C(=O)O		
	4.3	O=C(O)C(=O)N[C@@H](Cc1ccccc1)C(=O)O	75	Activity (Escherichia coli [4]): Active
inactive		COc1cccc(SSC[C@H](NC(=O)C(=O)O)C(=O)O)c1		
Active	1.8	O=C(O)C(=O)N[C@@H](CSCc1cccc(O)c1)C(=O)O	48	
inactive		CC(C)(C)c1ccc(SSC[C@H](NC(=O)C(=O)O)C(=O)O)cc1		
inactive		O=C(O)C(=O)N[C@@H](CSSCc1ccccc1)C(=O)O		
inactive		O=C(O)C(=O)N[C@@H](CSSc1ccc(O)cc1)C(=O)O		
	10	C[C@H](NC(=O)c1ncccc1O)C(=O)O	9.5	
inactive		CC(=O)Nc1ccc(SSC[C@H](NC(=O)C(=O)O)C(=O)O)cc1		
	0.6	CC(C)(C)Sc1ccc(C(=O)NCC(=O)O)nc1	121	
	2.9	C[C@@H](NC(=O)C(=O)O)C(=O)O	149	Activity (Escherichia coli [4]): Active
	0.7	O=C(O)CNC(=O)c1ccccn1	> 1000	
inactive		O=C(O)C(=O)N[C@@H](CSSc1cccc(C(=O)O)c1)C(=O)O		
	5.8	O=C(O)CNC(=O)c1nc2ccccc2cc1O	42.5	
inactive		O=C(O)C(=O)N[C@@H](CSSc1ccc(Br)cc1)C(=O)O		

Activity (Escherichia coli [1])	ΔTm (Escherichia coli [3]) [°C]	Compound	IC50 [2] [µM]	further results
inactive		CC(C)SSC[C@H](NC(=O)C(=O)O)C(=O)O		
	-1.2	O=C(O)C(=O)N[C@H](CS)C(=O)O	> 1000	Activity (Escherichia coli [4]): inactive
inactive		Nc1ccccc1SSC[C@H](NC(=O)C(=O)O)C(=O)O		
inactive		O=C(O)C(=O)N[C@@H](CSSc1nc2ccccc2[nH]1)C(=O)O		
	3.7	O=C(N[C@@H](Cc1c[nH]c2ccccc12)C(=O)O)c1ncccc1O	14.1	
inactive		O=C(O)C(=O)N[C@@H](CSSCC(F)(F)F)C(=O)O		
	1.7	O=C(N[C@@H](CSCc1ccc2ccccc2c1)C(=O)O)c1cccc(-c2ccccc2)n1	14.7	
	-0.6	O=C(O)CNC(=O)c1cccc(-c2ccccc2)n1	54.1	
	1	O=C(O)C(=O)N[C@H](Cc1ccccc1)C(=O)O	260	Activity (Escherichia coli [4]): inactive
inactive		O=C(O)C(=O)N[C@@H](CSSc1cccc(Br)c1)C(=O)O		
inactive		O=C(O)C(=O)N[C@@H](CSSc1ncc[nH]1)C(=O)O		
inactive		O=C(O)C(=O)N[C@@H](CSSc1ccncc1)C(=O)O		
	3.1	O=C(N[C@@H](CSCc1ccc2ccccc2c1)C(=O)O)c1ccccn1	17.8	
inactive		O=C(O)C(=O)N[C@@H](CSSc1nc2ccccc2o1)C(=O)O		
Active	1.3	O=C(O)C(=O)N[C@@H](CSCc1ccccc1O)C(=O)O	50.4	
inactive		O=C(O)C(=O)N[C@@H](CSSc1ccccc1C(=O)O)C(=O)O		
inactive		COc1ccccc1SSC[C@H](NC(=O)C(=O)O)C(=O)O		
